Only some compounds are listed: those with a hit (about 2.8% of all), similar ones and a draw of the others.
EBI2 block: EBI2 receptor antagonists, beta-arrestin recruitment, primary screen, cell-based, luminescence, 7a,25-OHC stimulation, uHTS; AID 651636, 2012; G-protein coupled receptor 183 (Homo sapiens), P32249; hit rate 0.81% among 360,000; 7a,25-OHC stimulated; inhibition, % at 5 µM; in the data active = inhibition above about 38%;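 also: enzyme fragment complementation signal reports receptor beta-arrestin coupling in cells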
MC4R antag cAMP: MC4R antagonists of cAMP signaling, primary screen, cell-based, TR-FRET, antagonist arm of biased-ligand search; Melanocortin receptor 4 (Homo sapiens), P32245; hit rate 0.48% among 360,000; MC4R-expressing cells, MTII-stimulated cAMP, LANCE TR-FRET; inhibition, % at 6.5 µM;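 active = inhibition above its plate's cutoff, the mean of tested wells on that plate plus 3 SD, cut at about 29% in these data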
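Assay system: U2OS-MC4R stable cell line; Also added: Melanotan II; Technique: Eu-cAMP/anti-cAMP TR-FRET, emission 671 nm; Times: 30-min compound, 1-h challenge, 1-h detection, room temperature.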
MC4R barr agon: MC4R agonists recruiting beta-arrestin, primary screen, cell-based, luminescence, agonist arm of biased-ligand search. U2OS MC4R beta-arrestin complementation; percent of melanotan II response, DMSO zero. activation, % at 8.9 µM. hit rate 0.98% among 360,000. AID 540308, 2011;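 active = activation above a per-plate cutoff, the mean activation of sample wells on that plate plus 3 SD, cut at about 8% in these data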
m5-HT2A agonist: mouse Htr2a agonists via beta-arrestin recruitment, primary screen, cell-based, luminescence. 5-hydroxytryptamine receptor 2A (Mus musculus), P35363. CHO-K1 mHTR2A beta-arrestin complementation; percent of 30 µM serotonin response. activation, % at 7.6 µM. hit rate 0.66% among 360,000. AID 624169, 2012;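 active = activation above a run cutoff, the mean activation of all tested compounds plus 3 SD, cut at about 14% in these data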
MC4R barr conf: MC4R beta-arrestin agonists, retest, confirmation, cell-based, luminescence, U2OS; activation, % at 8.9 µM; U2OS MC4R beta-arrestin recruitment; scaled DMSO 0%, Melanotan II 100%; shares compounds with MC4R barr agon; hit rate 31% among 2,400; AID 602192, 2012;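 active = mean activation across replicates above the hit cutoff set in the earlier primary screen, cut at about 8% in these data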
MOR-DOR barr ag: agonists of MOR-DOR heterodimerization, counter-screen for MC4R biased agonist project, cell-based, luminescence | shares compounds with MC4R barr agon | U2OS PathHunter beta-arrestin, beta-gal luminescence; percent of deltorphin B response, DMSO zero | activation, % at 9.2 µM | hit rate 5.8% among 2,400 | AID 602194, 2012;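 active = mean activation across replicates exceeds the hit threshold derived in the earlier primary screen, cut at about 18% in these data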
Target sequence (P35372 whole entry, looked up): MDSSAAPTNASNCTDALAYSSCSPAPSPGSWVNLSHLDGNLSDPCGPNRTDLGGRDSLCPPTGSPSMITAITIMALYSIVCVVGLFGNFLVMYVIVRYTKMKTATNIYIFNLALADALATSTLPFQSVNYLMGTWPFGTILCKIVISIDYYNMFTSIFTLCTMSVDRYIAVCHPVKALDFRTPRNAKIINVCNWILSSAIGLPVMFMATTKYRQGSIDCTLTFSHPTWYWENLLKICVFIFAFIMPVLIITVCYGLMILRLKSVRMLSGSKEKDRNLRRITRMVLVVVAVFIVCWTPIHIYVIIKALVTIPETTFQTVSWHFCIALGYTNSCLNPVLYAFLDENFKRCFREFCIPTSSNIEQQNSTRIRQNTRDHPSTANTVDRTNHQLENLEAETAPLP
Target sequence (P41143 whole entry, looked up): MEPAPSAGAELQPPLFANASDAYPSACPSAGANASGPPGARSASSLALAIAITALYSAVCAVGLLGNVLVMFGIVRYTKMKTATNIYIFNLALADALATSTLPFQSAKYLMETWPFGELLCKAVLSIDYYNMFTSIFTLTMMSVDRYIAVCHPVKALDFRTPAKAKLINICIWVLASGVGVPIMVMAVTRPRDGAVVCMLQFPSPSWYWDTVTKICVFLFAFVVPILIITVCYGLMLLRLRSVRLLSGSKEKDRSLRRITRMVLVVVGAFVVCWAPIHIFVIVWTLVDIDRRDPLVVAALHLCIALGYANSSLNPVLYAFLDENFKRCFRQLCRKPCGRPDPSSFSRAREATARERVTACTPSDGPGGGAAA
EBI2 conf: EBI2 antagonist hit retest, beta-arrestin, confirmation, cell-based, single concentration, luminescence, 7a,25-OHC stimulation; 7a,25-OHC antagonism; inhibition, % at 5 µM; hit rate 29% among 2,400; shares compounds with EBI2 block; AID 651997, 2013;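 active = inhibition of at least 50%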
EBI2 agonist: EBI2 agonist activity of antagonist hits, confirmation, counter-screen for EBI2 antagonist project, cell-based, single concentration, agonist mode, luminescence; shares compounds with EBI2 block; EBI2-expressing cells, 60 min; 0% vehicle, 100% 7α,25-dihydroxycholesterol control; activation, % at 5 µM; 2,400 tested, under 10 active;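 active = activation of at least 50%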
bGal cs: E. coli beta-galactosidase enzyme inhibition, confirmation, counter-screen for EBI2 antagonist project, biochemical, luminescence, single concentration; AID 652176, 2013; purified beta-galactosidase, luminescent Galacton Star, 15 min; inhibition, % at 5 µM; shares compounds with EBI2 block; hit rate 1% among 2,400;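 active = replicate-average signal at least 3 plate SD below neutral wells, shown as high inhibition, flagging enzyme-inhibiting false positives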;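 also: higher means stronger loss of beta-gal luminescence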
A number is an active result; – = inactive; · = no result given.

SMILES	EBI2 block	MC4R antag cAMP	MC4R barr agon	m5-HT2A agonist	MC4R barr conf	MOR-DOR barr ag	EBI2 conf	EBI2 agonist	bGal cs
CCc1ccc(N2CC(C(=O)Nc3ccc(C)c(S(=O)(=O)N4CCOCC4)c3)CC2=O)cc1 (configuration not stated)	–	–	–	–	·	·	·	·	·
CC(C)Oc1ccc(C(=O)Nc2ccc(N3CCCC3)cc2)cc1	–	–	–	–	·	·	·	·	·
S=c1[nH]c(-c2ccc(Br)cc2)cn1CCc1ccccc1	56.6	–	19.0	–	–	–	–	–	–
O=C(Nc1cnn(C23CC4CC(CC(C4)C2)C3)c1)c1cc(-c2ccccc2)on1	63	–	12	–	–	–	–	–	–
Cc1cccc(C)c1NC(=O)C(c1ccccc1)N1CCN(c2ccc(C(F)(F)F)cn2)CC1 (configuration not stated)	–	·	·	–	·	·	·	·	·
COc1cc2c3nnc(-c4ccc(F)cc4)c-3cn(Cc3ccc(C)cc3)c2cc1OC	–	–	–	–	·	·	·	·	·
COc1ccc(C2c3ccc(O)cc3Oc3ncn4nc(-c5ccccn5)nc4c32)cc1 (configuration not stated)	47.3	–	48.7	–	9.5	–	–	–	–
Cc1ccc(C(=O)Cn2c(C(=O)/C=C/c3ccccc3)nc3ccccc32)cc1	48	–	20	–	21	–	–	–	–
CC(=O)Nc1cc(-c2ccc(CO)cc2)cn2c(-c3cccc(C(F)(F)F)c3)cnc12	46	–	19	–	20	–	–	–	–
CCc1ccc(C(=O)Cn2ncc(Cl)c(Cl)c2=O)cc1	–	–	–	–	·	·	·	·	·
Clc1ccc(/C=C\c2nccc3c2[nH]c2ccccc23)cc1	65	–	14	–	–	–	–	–	–
CC1=C(C(=O)N2CCOCC2)CC(CC(=O)NCC2CCCCC2)C(=O)N1Cc1ccc(C(C)(C)C)cc1 (configuration not stated)	–	·	·	–	·	·	·	·	·
COc1cc2c(cc1OC)C(c1ccc(-c3ccc(Cl)cc3Cl)o1)=NCC2	74	–	12	–	–	–	66	–	–
FC(F)(F)c1cccc(CON=C2CCN(c3ncc(C(F)(F)F)cc3Cl)CC2)c1	–	–	–	–	·	·	·	·	·
O=C1C(Cc2ccccc2)Nc2ncnc(N3CCN(c4ccccc4)CC3)c2N1Cc1ccc(Br)cc1 (configuration not stated)	74.8	–	–	–	·	·	70.6	–	41.3
Cc1ccc(CNC(=O)c2ccc(COc3ccccc3)cc2)cc1	52.5	–	13.2	–	–	–	56.0	–	–
COc1cc2cc(CN(CCN3CCCC3)C(=O)Nc3ccc(F)cc3)c(=O)[nH]c2cc1OC	–	–	–	–	·	·	·	·	·
CCCCc1ccc(-c2nn[nH]n2)nc1	–	–	–	–	·	·	·	·	·
CCc1ccc(C(C)NC(=O)Cn2cnc3c(=O)n(C)c(=O)n(C)c32)cc1 (configuration not stated)	–	–	–	–	·	·	·	·	·
c1ccc(-c2csc(Nc3nc(N4CCOCC4)nc(N4CCOCC4)n3)n2)cc1	50	–	14	–	11	–	–	–	–

High-throughput results (PubChem)
